# Screening data deposited in PubChem BioAssay by several laboratories.
# Hits are enriched below; roughly 4.2% of the tested compounds scored in any of these assays.
# TMEM16A act = TMEM16A chloride channel activators or potentiators, primary screen, cell-based, HTS; Anoctamin-1 (Mus musculus), Q8BHY3; HEK293 TMEM16A/YFP-H148Q/I152L, iodide quench fluorescence; active compounds read low; B-score at 10 µM; 0.3% of 340,000 active; AID 623877, 2012;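 active = fluorescence-ratio B-score plate-corrected deviation score at least 3 library SD below zero, with starting fluorescence score within 5 deviations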;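 note: channel opened by trigger with iodide after compound preincubation; score built on the fluorescence ratio of max minus min over baseline; more negative score means more quench and so TMEM16A activation or potentiation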
# TMEM16A inh = TMEM16A chloride channel inhibitors, primary screen, cell-based, HTS. Anoctamin-1 (Mus musculus), Q8BHY3. HEK293 TMEM16A/YFP iodide influx fluorescence, ionomycin. normalized B-score (activity score, 25-100; higher = stronger inhibition) at 10 µM. 1.2% of 310,000 active;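 active = ratio plate-corrected score three or more library SD toward inhibition, starting fluorescence score within five deviations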;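 note: score derived from kinetic fluorescence span divided by baseline fluorescence per well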
# UPR XBP1 act = activators of adaptive XBP1 UPR arm, primary screen, cell-based, CHO-XBP1 luciferase reporter, luminescence, uHTS; 0.33% of 330,000 active; activation, % at 20 µM; IRE1-XBP1 UPR activation; percent of tunicamycin response, DMSO as zero;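 active = versus positive control, 20 µM dose yields 30% or more activation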;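 note: 100% = tunicamycin at 10 µg/mL and 0% = DMSO only wells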
#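 Material: IRE1-XBP1 luciferase reporter CHO line / Quantity: one thousand reporter cells per well / Buffer or medium: F12 with 10% serum / Compound: 20 µM single concentration, DMSO 1% / Times: 6 h treatment, 37 °C / Detection: Steady-Glo luciferase glow luminescence, 10 min after reagent addition / Benchmarks: tunicamycin high, DMSO low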
# Lipid droplet = inhibitors of hepatocyte lipid droplet formation, primary screen, imaging, high-throughput imaging, BODIPY stain; 0.4% of 240,000 active; AML12 mouse hepatocytes, oleate lipid droplets; inhibition, % at 6.5 µM;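 active = lipid droplet intensity inhibited by at least 50%, with more than 500 cells counted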
#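 Test system: AML12 hepatocytes (mouse); reagent: oleate loading, 100 µM; dosing: one dose, 6.5 µM compound; incubation: overnight exposure; signal: fluorescence imaging, 20x objective, two fields per well; read-out basis: % inhibition of corrected integrated BODIPY droplet signal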
# CHOP inh = inhibitors of CHOP promoter induction, primary screen, cell-based, unfolded protein response, luciferase reporter; CHO-K1 CHOP-promoter luciferase, tunicamycin-induced, 15-18 h; inhibition, % at 10 µM; 3.8% of 220,000 active; AID 2732, 2010;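 active = compounds that reduced the stress-induced luciferase reporter signal by more than about 70% of percent inhibition, limit read from the data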;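 note: 0% = tunicamycin plus vehicle and 100% = wells without tunicamycin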
# UPR CHOP act = activators of apoptotic CHOP UPR arm, primary screen, cell-based, CHO-CHOP luciferase reporter, luminescence, uHTS. UPR activation; percent of tunicamycin response over DMSO baseline. activation, % at 10 µM. 0.34% of 330,000 active. AID 449763, 2010;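 active = at 10 µM dose, activation of 40% or more, normalized to positive control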;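 note: 100% = tunicamycin at 10 µg/mL and 0% = DMSO alone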
#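 System: CHO CHOP reporter cells. Amount: 500 cells per well. Buffer or medium: F12 medium, 10% FBS. Compound dosing: one dose, 10 µM in 0.5% DMSO. Incubation: 6 h compound exposure at 37 °C after overnight seeding. Technique: Steady-Glo luciferase luminescence. Benchmarks: tunicamycin and DMSO controls.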
# CHOP confirm = retest of CHOP induction inhibitors, confirmation, cell-based; shares compounds with CHOP inh; CHO-CHOP promoter luciferase reporter, tunicamycin-induced, luminescence; inhibition, % at 10 µM; 45% of 2,100 active; AID 504437, 2011;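 active = mean of three repeat readings of reporter signal inhibition above a set limit, cut at about 70% in these data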;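 note: 0% = tunicamycin plus vehicle and 100% = wells lacking tunicamycin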
# Numbers without * were called inactive; i = inactive; / = not tested or not shown.
SMILES,TMEM16A act,TMEM16A inh,UPR XBP1 act,Lipid droplet,CHOP inh,UPR CHOP act,CHOP confirm
CC1CN(C(=O)CCC(=O)NCc2ccccc2Cl)c2ccccc2S1 (stereo not given),i,i,0,-16,/,1,/
O=C1CCC(C(=O)N2CCN(c3cnccn3)CC2)CN1CCc1cccc(F)c1 (stereo not given),i,i,-4,-6,/,-1,/
Cc1ccc(S(=O)(=O)NC(Cc2ccccc2)C(=O)NN)cc1 (stereo not given),i,i,-6,/,/,-2,/
O=C(N/N=C/c1ccccc1)c1n[nH]c2c1CCCC2,i,i,-6,1,28,-1,/
Cc1ccc(-n2c(=O)[nH]c3c(C(N)=O)nc(-c4ccc(C)o4)nc32)cc1,i,i,-2,/,107*,0,121*
CC(C)(NO)/C(=N/O)c1ccc(Br)cc1,i,i,-1,/,108*,-2,9
Cn1nc(-c2ccc(C(=O)Nc3ccc(F)cc3)cc2)c2ccccc2c1=O,i,i,-3,-1,101*,-2,48
Cc1ccc(-c2ccc(/C=C(\C#N)C(=O)Nc3cc(C)nn3-c3ccccc3)o2)cc1,/,i,46*,-10,104*,55*,89*
CC(C)c1ccc(C2C3CSCC=C3C(C#N)=C(N)C2(C#N)C#N)cc1 (stereo not given),/,i,-3,-1,106*,33,122*
CCOc1ccc(NC(=O)CSc2nnc(CNC(=O)c3ccco3)o2)cc1,i,i,-1,6,0,-1,/
CN(C)C(=O)c1ccc(-c2cc3onc(-c4ccccc4)c3c(=O)n2C)cc1,i,/,-3,/,/,0,/
O=C(CNC(=O)c1ccc(Cl)c([N+](=O)[O-])c1)NCC1CCCO1 (stereo not given),i,i,1,-1,/,1,/
CC(=O)CSc1ncnc2scc(-c3ccc(F)cc3)c12,i,i,14,12,14,1,/
Cc1ccc(NC(=O)CCl)cc1S(=O)(=O)N1CCCCCC1,i,i,-4,6,108*,34,134*
O=S(=O)(c1ccc(Cl)cc1)N1CCCC1c1nc(-c2ccc(Cl)cc2)no1 (stereo not given),i,i,1,-7,6,2,/
O=C1C(Cl)=C(Nc2ccccc2)C(=O)c2ccccc21,i,i,/,-2,112*,/,127*
O=C(NCCCn1ccnc1)Nc1ccc2c(c1)OCO2,i,i,-1,-3,/,3,/
COc1cc(/C=C/C(=O)OCC(=O)NCCc2ccc(S(N)(=O)=O)cc2)ccc1OCC#N,i,/,-4,/,/,-1,/
Cc1ccc(C(C)C)c(OCC(=O)N/N=C/C2CCCCC2)c1,i,i,-4,20,101*,0,70*
COCCN(Cc1cc2cc(C)ccc2nc1Cl)C(=O)Nc1ccccc1OC,i,i,-2,-4,5,1,/
Cc1cc(C(F)(F)F)nc2c(Cl)c(C(C)(C)C)nn12,i,i,-1,-10,-2,2,/
Cc1ccc2sc(N(CCCN(C)C)C(=O)c3nc4ccccc4s3)nc2c1C,i,i,17,0,104*,3,96*
Cc1ncoc1C(=O)N1CCCC(N2CCN(c3ccccc3F)CC2)C1 (stereo not given),i,i,-5,21,/,-2,/
CCCCn1c(N)c(N(CC(C)C)C(=O)c2cccc(-n3cnnn3)c2)c(=O)[nH]c1=O,i,i,-2,/,/,1,/
COc1ccc(NC(=O)/C(Cl)=C(/Cl)S(=O)(=O)Cc2ccc(C)cc2)cn1,i,/,/,4,/,/,118*
